Rows were chosen to be rich in hits. Some 1.9% of all compounds tested hit in one or more screens of this group.
ZTA counter: blocks Epstein-Barr virus ZTA, an EBNA-1 counter-screen | P03206 | ZTA-DNA binding, fluorescence polarization | inhibition, % at 11 µM | hit rate 0.15% among 320,000 | AID 2234; in the data active = inhibition above about 33%
Target sequence (P03206 whole entry, looked up): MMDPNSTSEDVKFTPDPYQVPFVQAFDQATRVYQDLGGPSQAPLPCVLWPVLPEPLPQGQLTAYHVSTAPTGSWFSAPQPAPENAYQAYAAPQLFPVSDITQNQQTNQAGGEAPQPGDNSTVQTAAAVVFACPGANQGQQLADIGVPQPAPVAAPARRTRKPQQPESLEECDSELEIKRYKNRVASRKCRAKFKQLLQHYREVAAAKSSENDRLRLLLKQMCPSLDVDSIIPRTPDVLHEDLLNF
HCV core dimer: inhibitors of HCV core protein dimerization, primary screen, biochemical, TR-FRET, high-throughput; TR-FRET GST/Flag-core106 dimerization, 1536-well; inhibition, % at 5 µM; hit rate 0.33% among 300,000; AID 1899, 2009;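 active = inhibition above the mean of all tested compounds plus 3 SD, set per screening campaign, cut at about 45% in these data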
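Material: GST/Flag-tagged HCV core106 proteins. Incubation: 4 h, 22.5 °C incubation. Read-out basis: inhibition (%) from 671 over 617 nm ratio. Measured by: TR-FRET, excitation 340 nm, emission 617 and 671 nm.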
PP1 counter: PP1-alpha phosphatase inhibitors, primary screen, counter-screen for PP5 inhibitor project, biochemical, fluorescence, OMFP substrate, single point; inhibition, % at 6.7 µM; purified PP1alpha; AID 2235, 2010; hit rate 0.9% among 320,000;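 active = inhibition above the mean inhibition of all tested compounds plus 3 SD, computed separately for each screening campaign, cut at about 15% in these data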
EBNA-1 inh: EBNA-1 DNA-binding inhibitors, primary screen, biochemical, fluorescence polarization; inhibition, % at 14.8 µM; hit rate 0.34% among 300,000; AID 1950, 2009; in the data active = inhibition above about 28%
HCV NS3 hel inh: inhibitors of HCV NS3 helicase, primary screen, biochemical, Cy5 molecular beacon fluorescence; Hepatitis C virus NS3 helicase; NS3 helicase DNA unwinding; inhibition, % at 10.9 µM; hit rate 0.56% among 290,000; AID 1800, 2009;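 active = inhibition above the mean of all tested compounds plus 3 SD, set per campaign, cut at about 35% in these data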
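Measured by: Cy5 fluorescence, 0 and 60 min reads / Assay system: NS3 helicase fragment of HCV / Control set: low DMSO, high thioflavine S at 110 µM / Times: 1 h reaction at 25 °C, ATP-initiated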
PP1 inh confirm: PP1 phosphatase inhibitors, confirmation, biochemical, fluorescence, OMFP substrate, triplicate; shares compounds with PP1 counter; purified PP1alpha; inhibition, % at 6.7 µM; hit rate 52% among 1,900; AID 2358, 2010;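 active = mean PP1 inhibition above a set limit taken from the earlier primary screen, cut at about 15% in these data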
PP5 counter: PP5 phosphatase inhibition by PP1 hits, confirmation, counter-screen for PP1 inhibitor project, biochemical, fluorescence, triplicate; shares compounds with PP1 counter; purified PP5c, OMFP fluorescence; inhibition, % at 6.7 µM; hit rate 4% among 1,900;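 active = mean PP5 inhibition over triplicate wells above about 9.5% taken from the earlier PP1 screen, limit read from the data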
Numbers stand for hits; . = inactive; / = no result given.

SMILES	ZTA counter	HCV core dimer	PP1 counter	EBNA-1 inh	HCV NS3 hel inh	PP1 inh confirm	PP5 counter
O=[N+]([O-])c1ccc(N2CCCCC2)c(Cl)c1N1CCCCC1	.	.	47	.	.	.	.
O=C(O)c1cc(-c2ccccc2)n(-c2ccc(Cl)cc2)n1	.	.	23.9	.	.	30.6	.
COc1ccc(-c2nc3ncccc3n2O)cc1	.	.	.	.	.	/	/
CCOC(=O)C1CCN(Cc2ccc(F)cc2)CC1	.	.	.	.	.	/	/
CN1CCN(C(=O)c2ccc(CNS(=O)(=O)c3cccc(Cl)c3)cc2)CC1	/	/	/	/	.	/	/
CN(CCOc1ccccc1)C(=O)c1cc(S(=O)(=O)N2CCCCC2)ccc1Cl	.	.	.	.	/	/	/
Cc1ccccc1NC(=O)C1C2CCC(O2)C1C(=O)O (stereo not given)	.	.	51	.	.	32	41
CCC(=O)N1CCN(c2ccccc2NC(=O)c2ccc(-c3cccc([N+](=O)[O-])c3)o2)CC1	.	.	19	.	.	17	.
CC(OC(=O)c1nsc(Cl)c1Cl)C(=O)NCCc1ccccc1 (stereo not given)	.	.	.	.	.	/	/
COCCN(C(=O)COC(=O)Cc1ccc(Cl)cc1Cl)c1c(N)n(Cc2ccccc2)c(=O)[nH]c1=O	.	.	81	.	/	.	.
O=[N+]([O-])c1ccc(N/N=C/c2cccc(O)c2O)cc1	.	.	.	.	.	/	/
O=C(CSC1=NS(=O)(=O)c2ccccc2N1)Nc1nccs1	.	.	.	.	/	/	/
O=C(O)c1ccc(/C=C/c2nc3ccccc3c(=O)[nH]2)cc1	.	.	.	.	.	/	/
COc1ccccc1N(CC(=O)NC1CCCCC1)C(=O)CCC(=O)Nc1nccs1	.	.	.	.	.	/	/
COc1ccc(-c2c(C(F)(F)F)[nH]n3c(=O)cc(-c4ccccc4)nc23)cc1	.	.	25	.	.	42	.
CCCCCCSc1cc(-c2nc3cnccn3c2NCc2ccccc2)ccc1OC	.	.	17.8	.	/	.	.
COCCn1c(SC2CCCCC2=O)nnc1-c1ccncc1 (stereo not given)	.	.	.	.	.	/	/
O=C(Nc1nnc(-c2ccc(Cl)cc2)o1)c1nc2ccccc2s1	.	.	22	.	.	26	.
CC1CCCC(NC(=O)CCS(=O)(=O)c2ccc3c(c2)NC(=O)CS3)C1C (stereo not given)	.	.	.	.	.	/	/
CN(C)CCCN(C(=O)c1cc2cc([N+](=O)[O-])ccc2s1)c1nc2cc3c(cc2s1)OCCO3	.	.	.	.	/	/	/
O=C(CSc1nc2ccccc2c2nc3ccccc3n12)NCc1ccco1	.	.	31	.	.	20	.
COc1cccc(NC(=O)C2C3C=CC(C3)C2C(=O)O)c1 (stereo not given)	.	.	.	.	.	/	/
c1ccc(-[n+]2nc(Nc3cccc4ccccc34)sc2-c2c3ccccc3cc3ccccc23)cc1	.	60.3	30.6	.	/	30.1	.
CC/C=C\[C@H](O)[C@H](O)C1=C(C)C(=O)[C@]2(O1)C(=O)N[C@@](OC)(C(=O)c1ccccc1)C2O (stereo not given in full)	.	.	.	.	.	/	/
O=C(COC(=O)c1cccc(O)c1)NCc1ccc2c(c1)OCO2	.	.	.	.	.	/	/
CCOc1ccc(/C=C/C(=O)Nc2ccccc2C(F)(F)F)cc1	.	.	.	.	.	/	/
O=C(Nc1ccc(N2CCCC2)cc1)c1ccc(Br)cc1	.	.	24	.	.	.	.
Cc1ccc(N2CCN(S(=O)(=O)c3ccc4c(c3)n(C)c(=O)c(=O)n4C)CC2C)cc1 (stereo not given)	.	.	.	.	.	/	/
CCOC(=O)c1c(-c2ccc(-c3ccccc3)cc2)csc1NC(=O)C1C2CCC(O2)C1C(=O)O (stereo not given)	.	46	22	.	.	.	.
Cc1cc(C(=O)OCC(=O)N(C)c2c(N)n(Cc3ccccc3)c(=O)[nH]c2=O)c(C)n1-c1ccccc1	.	/	21	/	/	.	.

Compound activity (PubChem BioAssay)
